Test results taken from publication PMC11636628 (Journal of receptor and signal transduction research, 2024).

Key:
[1] = molecular target: T1, rat CB1 (Rattus norvegicus, UniProt P20272); experiment: thallium flux, HEK/GIRK cells; assay type: cell-based
[2] = molecular target: human CB2 (Homo sapiens, UniProt P34972); experiment: thallium flux, HEK/GIRK cells; assay type: cell-based
In short: (§1)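 HEK/GIRK cells were made to stably express the receptor by ViaFect transfection with a pIRESpuro3 construct and selected with 1 μg/mL puromycin. Cells (15,000/well) were seeded overnight at 37 °C. They were loaded with 1.2 μM Thallos-AM in HBSS/20 mM HEPES pH 7.3 for 1 h at RT. Compound or DMSO was added, then 12 mM Tl2SO4 stimulus buffer with agonist 140 s later. The 145–155 s slope was vehicle-subtracted, normalized to maximal JWH133 signal and fit with a four-parameter logistic. Triplicate, three to five experiments.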

[3] = molecular target: T2, rat CB2 (Rattus norvegicus, UniProt Q9QZN9); experiment: thallium flux, HEK/GIRK cells; assay type: cell-based
T2 sequence (Q9QZN9 1-360): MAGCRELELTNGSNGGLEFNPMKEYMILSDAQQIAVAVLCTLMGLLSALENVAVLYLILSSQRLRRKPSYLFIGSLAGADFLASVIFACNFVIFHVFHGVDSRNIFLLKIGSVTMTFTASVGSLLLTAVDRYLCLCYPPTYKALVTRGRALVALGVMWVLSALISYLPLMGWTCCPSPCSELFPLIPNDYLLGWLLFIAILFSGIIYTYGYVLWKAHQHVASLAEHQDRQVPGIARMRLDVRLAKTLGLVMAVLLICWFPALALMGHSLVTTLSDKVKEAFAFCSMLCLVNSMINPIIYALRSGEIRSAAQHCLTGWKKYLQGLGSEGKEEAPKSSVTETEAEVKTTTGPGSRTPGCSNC
In short: as §1

[4] = molecular target: human CB1 (Homo sapiens, UniProt P21554); experiment: thallium flux, HEK/GIRK cells; assay type: cell-based
Sequence of human CB1 (P21554 whole entry): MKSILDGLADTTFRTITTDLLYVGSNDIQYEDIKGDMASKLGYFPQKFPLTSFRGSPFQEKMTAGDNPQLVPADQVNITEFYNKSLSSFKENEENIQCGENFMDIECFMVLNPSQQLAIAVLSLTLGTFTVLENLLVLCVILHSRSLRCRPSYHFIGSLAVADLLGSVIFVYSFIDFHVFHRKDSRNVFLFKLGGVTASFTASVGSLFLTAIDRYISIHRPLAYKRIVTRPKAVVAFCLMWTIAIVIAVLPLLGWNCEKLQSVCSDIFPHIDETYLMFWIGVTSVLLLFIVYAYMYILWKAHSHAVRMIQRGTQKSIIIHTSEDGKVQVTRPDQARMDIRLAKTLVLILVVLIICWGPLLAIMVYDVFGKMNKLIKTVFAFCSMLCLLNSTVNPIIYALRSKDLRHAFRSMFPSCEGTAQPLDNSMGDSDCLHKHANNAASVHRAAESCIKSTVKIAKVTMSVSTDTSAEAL

[5] = molecular target: T2, rat CB2; experiment: thallium flux, HEK/GIRK cells, compound alone; assay type: cell-based
[6] = molecular target: T1, rat CB1; experiment: PI hydrolysis, [3H]inositol phosphate chromatography, HEK/Gqi9 cells; assay type: cell-based
In short: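 HEK293 cells stably expressing Gqi9 were transfected with a pIRESpuro3 receptor construct and puromycin-selected. They were seeded at 1.5 X 10^5 cells/well and assayed after 48 h. Cells were labelled overnight with 0.4 μCi myo-[3H]inositol in inositol-free DMEM with 5% dialyzed FBS. Agonists were added at 5x in 50 mM LiCl/250 mM HEPES pH 7.25 for 30 min at 37 °C. Reactions were stopped with boiling EDTA pH 8.0, and [3H]inositol phosphates were resolved on Dowex AG1-X8 and scintillation counted.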

[7] = molecular target: T2, rat CB2; experiment: [3H]CP55940 competition, HEK/GIRK membranes; assay type: binding

Sequence of human CB2 (P34972 whole entry): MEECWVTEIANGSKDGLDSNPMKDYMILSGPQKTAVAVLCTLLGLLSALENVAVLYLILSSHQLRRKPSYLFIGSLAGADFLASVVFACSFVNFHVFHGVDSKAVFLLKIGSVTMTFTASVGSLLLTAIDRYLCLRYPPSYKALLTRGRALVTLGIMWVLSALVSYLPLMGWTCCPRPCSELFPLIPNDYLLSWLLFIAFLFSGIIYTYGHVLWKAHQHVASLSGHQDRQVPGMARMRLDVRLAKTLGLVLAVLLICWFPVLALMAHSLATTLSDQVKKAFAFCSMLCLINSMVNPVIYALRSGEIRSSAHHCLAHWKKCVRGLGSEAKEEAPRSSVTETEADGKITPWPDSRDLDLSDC
T1 sequence (P20272 whole entry): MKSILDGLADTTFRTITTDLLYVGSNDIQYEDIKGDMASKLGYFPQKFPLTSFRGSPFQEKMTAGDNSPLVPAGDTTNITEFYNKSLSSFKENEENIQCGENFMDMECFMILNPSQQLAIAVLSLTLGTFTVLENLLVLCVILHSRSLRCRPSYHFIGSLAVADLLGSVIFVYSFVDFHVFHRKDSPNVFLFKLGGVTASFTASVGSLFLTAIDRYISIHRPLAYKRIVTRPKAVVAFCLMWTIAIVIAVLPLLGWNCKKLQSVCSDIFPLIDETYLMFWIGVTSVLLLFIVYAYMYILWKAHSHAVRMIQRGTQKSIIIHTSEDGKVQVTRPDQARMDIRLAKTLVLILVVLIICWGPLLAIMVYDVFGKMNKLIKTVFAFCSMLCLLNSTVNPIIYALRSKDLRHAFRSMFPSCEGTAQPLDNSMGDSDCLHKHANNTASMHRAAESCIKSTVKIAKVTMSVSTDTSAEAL

SMILES	EC50 [2]	EC50 [3]	EC50 [4]	other results
CCCCC/C=C\C/C=C\C/C=C\C/C=C\CCCC(=O)NCCCl [ACEA, N-(2-Chloroethyl)-5Z,8Z,11Z,14Z-eicosatetraenamide]	1700 nM	251 nM	60.3 nM	EC50 [1]: 20 nM
Cc1c(Br)cn(Cc2ccc(F)cc2)c(=O)c1NC(=O)C1CCCCCC1 [EC21a]				EC50 [5]: 100 nM; EC50 [6]: 1700 nM
CCCC(C)(C)c1ccc2c(c1)OC(C)(C)[C@@H]1CC=C(C)C[C@@H]21 [JWH133]	275 nM	537 nM	1230 nM	
COc1ccc(C(=O)c2c(C)n(CCN3CCOCC3)c3cc(I)ccc23)cc1 [AM630]				IC50 [7]: 72.4 nM
CCCCC/C=C\C/C=C\C/C=C\C/C=C\CCCC(=O)OC(CO)CO [2-AG]	145 nM	49 nM		
